The text below walks through data of ChEMBL document CHEMBL5357066, “Development of Novel Membrane Disrupting Lipoguanidine Compounds Sensitizing Gram-Negative Bacteria to Antibiotics” (ACS Med Chem Lett, 2024).

For experiment [1], the system named is Pseudomonas aeruginosa. Put plainly: Antibacterial activity against Pseudomonas aeruginosa NCTC 13437 assessed as bacterial growth inhibition incubated for overnight by microbroth dilution method. It counts as functional. The method in brief: (§1)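 Broth microdilution in Tryptic Soy Broth. DMSO stocks were diluted in TSB as 2-fold series. Overnight TSB cultures were back-diluted to OD 0.01 and mixed 1:1 with compound. Incubation was overnight at 37 °C. MIC was the lowest concentration without visible growth (<0.1 OD600). DMSO vehicle was checked at equivalent concentrations.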
(In general: Broth dilution looks for growth in wells or tubes with falling amounts of substance.)

Experiment [2] has as its system Acinetobacter baumannii. Nature of the experiment: Antibacterial activity against Acinetobacter baumannii AYE assessed as bacterial growth inhibition incubated for overnight by microbroth dilution method. It counts as functional. A digest of the protocol:
as §1

For experiment [3], the system named is Acinetobacter baumannii. Put plainly: Antibacterial activity against Acinetobacter baumannii ATCC 17978 assessed as bacterial growth inhibition incubated for overnight by microbroth dilution method. Format: functional. A digest of the protocol: as §1
In experiment [4] the test system is Pseudomonas aeruginosa. Nature of the experiment: Antibacterial activity against Pseudomonas aeruginosa PAO1 assessed as bacterial growth inhibition incubated for overnight by microbroth dilution method. Format: functional. The method in brief: as §1
Experiment [5] relates to Escherichia coli. Put plainly: Antibacterial activity against Escherichia coli NCTC 12923 assessed as bacterial growth inhibition incubated for overnight by microbroth dilution method. Format: functional. A digest of the protocol: as §1
The test system of experiment [6] is Klebsiella pneumoniae. Put plainly: Synergistic antibacterial activity against Klebsiella pneumoniae NCTC 13368 assessed as rifampicin MIC at <=0.25 times MIC incubated for overnight by microbroth dilution checkerboard assay. Format: functional. The method in brief:
(§2)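 Checkerboard microdilution under MIC conditions (TSB, overnight, 37 °C). Two-fold series of each agent were combined on one plate before bacteria were added, and single-agent MICs were measured on the same plate. FIC = sum of combination MIC/alone MIC for each agent, taken from the most synergistic well. Three independent repeats, mean ± SD. ≤0.5 was taken as strong synergy and 0.5–<1 as weak.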

Experiment [7] concerns Klebsiella pneumoniae. Put plainly: Synergistic antibacterial activity against […] Klebsiella pneumoniae M6 assessed as rifampicin MIC at <=0.25 times MIC incubated for overnight by microbroth dilution checkerboard assay. Format: functional. The method in brief:
(§3)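 Checkerboard run under the MIC conditions (TSB, overnight, 37 °C). Antibiotic and lipoguanidine 2-fold series were combined on one plate before bacteria were added. Growth/no-growth was scored as for the MIC (<0.1 OD600). Single-agent MICs were measured on the same plates. Three independent repeats were done.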

The subject of experiment [8] is Acinetobacter baumannii. Put plainly: Synergistic antibacterial activity against Acinetobacter baumannii AYE assessed as rifampicin MIC at <=0.25 times MIC incubated for overnight by microbroth dilution checkerboard assay. Format: functional. The method in brief:
as §2

The subject of experiment [9] is Acinetobacter baumannii. Nature of the experiment: Synergistic antibacterial activity against Acinetobacter baumannii ATCC 17978 assessed as rifampicin MIC at <=0.25 times MIC incubated for overnight by microbroth dilution checkerboard assay. Format: functional. The method in brief: as §2
In experiment [10] the test system is Pseudomonas aeruginosa. Put plainly: Synergistic antibacterial activity against Pseudomonas aeruginosa PAO1 assessed as rifampicin MIC at <=0.25 times MIC incubated for overnight by microbroth dilution checkerboard assay. Format: functional. The method in brief: (§4)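 Checkerboard microdilution in Tryptic Soy Broth, run like the MIC assay. Overnight TSB cultures were back-diluted to OD 0.01 and added 1:1 to the combined two-fold series of both agents, then incubated overnight at 37 °C. Growth/no-growth was called at <0.1 OD600. MICs alone were read on the same plates. FIC index came from the most synergistic well; three independent repeats, mean ± SD.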

Experiment [11] relates to Pseudomonas aeruginosa. Put plainly: Synergistic antibacterial activity against Pseudomonas aeruginosa NCTC 13437 assessed as rifampicin MIC at <=0.25 times MIC incubated for overnight by microbroth dilution checkerboard assay. Format: functional. A digest of the protocol: as §4
Experiment [12] has as its system Escherichia coli. Put plainly: Synergistic antibacterial activity against Escherichia coli NCTC 12923 assessed as rifampicin MIC at <=0.25 times MIC incubated for overnight by microbroth dilution checkerboard assay. Format: functional. The method in brief: as §2
For experiment [13], the system named is Klebsiella pneumoniae. Nature of the experiment: Synergistic antibacterial activity against Klebsiella pneumoniae NCTC 13368 assessed as fold change in rifampicin MIC at <=0.25 times MIC incubated for overnight by microbroth dilution checkerboard assay relative to rifampicin alone. It counts as functional. The method in brief:
as §3

Experiment [14] deals with Klebsiella pneumoniae. Put plainly: Synergistic antibacterial activity against […] Klebsiella pneumoniae M6 assessed as fold change in rifampicin MIC at <=0.25 times MIC incubated for overnight by microbroth dilution checkerboard assay relative to rifampicin alone. It counts as functional. The method in brief: as §3
The subject of experiment [15] is Acinetobacter baumannii. Nature of the experiment: Synergistic antibacterial activity against Acinetobacter baumannii AYE assessed as fold change in rifampicin MIC at <=0.25 times MIC incubated for overnight by microbroth dilution checkerboard assay relative to rifampicin alone. Format: functional. The method in brief:
as §2

Experiment [16] has as its system Acinetobacter baumannii. Nature of the experiment: Synergistic antibacterial activity against Acinetobacter baumannii ATCC 17978 assessed as fold change in rifampicin MIC at <=0.25 times MIC incubated for overnight by microbroth dilution checkerboard assay relative to rifampicin alone. It counts as functional. The method in brief: as §2
Experiment [17] concerns Pseudomonas aeruginosa. Put plainly: Synergistic antibacterial activity against Pseudomonas aeruginosa PAO1 assessed as fold change in rifampicin MIC at <=0.25 times MIC incubated for overnight by microbroth dilution checkerboard assay relative to rifampicin alone. Format: functional. The method in brief:
as §4

For experiment [18], the system named is Pseudomonas aeruginosa. Nature of the experiment: Synergistic antibacterial activity against Pseudomonas aeruginosa NCTC 13437 assessed as fold change in rifampicin MIC at <=0.25 times MIC incubated for overnight by microbroth dilution checkerboard assay relative to rifampicin alone. It counts as functional. A digest of the protocol:
as §4

For experiment [19], the system named is Escherichia coli. Nature of the experiment: Synergistic antibacterial activity against Escherichia coli NCTC 12923 assessed as fold change in rifampicin MIC at <=0.25 times MIC incubated for overnight by microbroth dilution checkerboard assay relative to rifampicin alone. It counts as functional. A digest of the protocol: as §2
Experiment [20] relates to Klebsiella pneumoniae. Put plainly: Antibacterial activity against Klebsiella pneumoniae M6 assessed as bacterial growth inhibition incubated for overnight by microbroth dilution method.
Experiment [21] concerns Klebsiella pneumoniae. Nature of the experiment: Antibacterial activity against ESBL Klebsiella pneumoniae NCTC 13368 assessed as bacterial growth inhibition incubated for overnight by microbroth dilution method.
The test system of experiment [22] is Klebsiella pneumoniae. Put plainly: Synergistic antibacterial activity against Klebsiella pneumoniae NCTC 13368 assessed as rifampicin MIC at 30 microg/ml incubated for overnight by microbroth dilution checkerboard assay. Format: functional. The note with it: dose 30 µg/ml.
In experiment [23] the test system is Klebsiella pneumoniae. Nature of the experiment: Synergistic antibacterial activity against Klebsiella pneumoniae M6 assessed as rifampicin MIC at 30 microg/ml incubated for overnight by microbroth dilution checkerboard assay. Conditions: dose 30 µg/ml. Format: functional.
The subject of experiment [24] is Acinetobacter baumannii. Put plainly: Synergistic antibacterial activity against Acinetobacter baumannii AYE assessed as rifampicin MIC at 30 microg/ml incubated for overnight by microbroth dilution checkerboard assay. It counts as functional. Conditions: dose 30 µg/ml.
In experiment [25] the test system is Acinetobacter baumannii. Nature of the experiment: Synergistic antibacterial activity against Acinetobacter baumannii ATCC 17978 assessed as rifampicin MIC at 30 microg/ml incubated for overnight by microbroth dilution checkerboard assay. It counts as functional. The note with it: dose 30 µg/ml.
For experiment [26], the system named is Pseudomonas aeruginosa. Nature of the experiment: Synergistic antibacterial activity against Pseudomonas aeruginosa PAO1 assessed as rifampicin MIC at 30 microg/ml incubated for overnight by microbroth dilution checkerboard assay. It counts as functional. The note with it: dose 30 µg/ml. A digest of the protocol:
(§5)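 Fixed-concentration combination MIC in TSB. The first agent was set in a two-fold dilution series (100 µL/well), then 50 µL/well of the second agent at a fixed concentration was added; PMBN was fixed at 30 µg/mL. Bacteria at OD 0.02 (50 µL) went into 150 µL of compounds, overnight at 37 °C. MIC was the lowest concentration without visible growth (<0.1 OD600).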

The test system of experiment [27] is Pseudomonas aeruginosa. Nature of the experiment: Synergistic antibacterial activity against Pseudomonas aeruginosa NCTC 13437 assessed as rifampicin MIC at 30 microg/ml incubated for overnight by microbroth dilution checkerboard assay. Format: functional. The note with it: dose 30 µg/ml. The method in brief:
as §5

Experiment [28] concerns Escherichia coli. Put plainly: Synergistic antibacterial activity against Escherichia coli NCTC 12923 assessed as rifampicin MIC at 30 microg/ml incubated for overnight by microbroth dilution checkerboard assay. The note with it: dose 30 µg/ml. Format: functional.

For orientation: MIC means the lowest concentration found to suppress growth. Take `NCCCCN=C(N)N` [AGMATINE]: the MIC in experiment [1] was above 128 µg/mL; in [2], above 128 µg/mL; in experiment [3], above 128 µg/mL; in [4], above 128 µg/mL; in [5] it was above 128 µg/mL; in experiment [6], 32 µg/mL. Further, the MIC in experiment [7] worked out at 32 µg/mL; in experiment [8], 16 µg/mL; in experiment [9], 4 µg/mL; in experiment [10], 32 µg/mL; in experiment [11], 32 µg/mL; in [12] it was 32 µg/mL. The MIC in experiment [20] and in experiment [21] was above 128 µg/mL in each case. The “fold change (FC)” value in experiment [13], in experiment [14], in [15], in experiment [16], in [17] and in experiment [18] was 0 throughout. In addition, the “fold change (FC)” value in [19] was determined as 0.

On to `CC(C)C[C@@H]1NC(=O)[C@@H](Cc2ccccc2)NC(=O)[C@H](CCN)NC(=O)[C@@H](NC(=O)[C@H](CCN)NC(=O)[C@@H](N)[C@@H](C)O)CCNC(=O)[C@H]([C@@H](C)O)NC(=O)[C@@H](CCN)NC(=O)[C@H](CCN)NC1=O`, for which the MIC in experiment [22] was 1 µg/mL; in experiment [23] it was 0.5 µg/mL; in experiment [24], 0.25 µg/mL; in experiment [25] it was at most 0.125 µg/mL; in [26], at most 0.125 µg/mL; in [27] it was at most 0.125 µg/mL. Moreover, the minimum inhibitory concentration (MIC) in experiment [28] was at most 0.125 µg/mL.
